Reference: ChEMBL document CHEMBL5335802, “Lead Optimization of the 5-Phenylpyrazolopyrimidinone NPD-2975 toward Compounds with Improved Antitrypanosomal Efficacy” (J Med Chem, 2024)
Activity calls are given as the source filed them. The calls are words filed in the database; no cut-off is given here.

Columns and labels:
[1] = Cytotoxicity against mouse Peritoneal macrophage cell incubated for 3 days by resazurin reagent fluorimetric analysis; type: toxicity, cell-based; details: peritoneal macrophages
[2] = Metabolic stability in human liver microsomes assessed as parent compound remaining in phase-II metabolism measured after 1 hr; type: ADME, Microsome; details: read-out: Stability
[3] = Metabolic stability in mouse liver microsomes assessed as parent compound remaining in phase-II metabolism measured after 1 hr; type: ADME, Microsome; details: read-out: Stability
[4] = Cytotoxicity against human MRC5 cells incubated for 3 days by resazurin reagent fluorimetric analysis; type: toxicity, cell-based
[5] = Metabolic stability in human liver microsomes assessed as drug metabolism in phase-I stage; type: ADME, Microsome
[6] = Toxicity in mouse infected with Trypanosoma brucei Squib 427 trypomastigotes assessed as animal death at 10 mg/kg,po bid administrated for 5 consecutive days measured after 60 days; type: organism-based; details: in vivo, 1440 h, time 60 day
Trypanosoma brucei [7] = assay: Antitrypanosomal activity against Trypanosoma brucei assessed as inhibition of parasite growth incubated for 72 hrs by resazurin reagent fluorimetric analysis; type: functional, organism-based
Plasmodium falciparum = assay: Antiplasmodial activity against Plasmodium falciparum assessed as inhibition of parasite growth incubated for 72 hrs by resazurin reagent fluorimetric analysis; type: functional, organism-based
Trypanosoma brucei [8] = assay: Antitrypanosomal activity against Trypanosoma brucei Squib 427 trypomastigotes infected in mouse model assessed as reduction in parasite growth in blood at 50 mg/kg,po bid administrated for 5 consecutive days by SL-RNA qPCR assay; type: functional, organism-based
Summary of the method: (§1)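 Surviving mice from the acute infection model (PO b.i.d., 5 days, PEG400) tested by SL-RNA qPCR. Peripheral blood erythrocyte-lysed before RNA extraction. Mice sedated with ketamine/xylazine and perfused; fat, brain and spleen pieces held in RNAlater overnight at 4 °C. Activation 10 min 45 °C, 10 min 95 °C; 40 cycles 95/50/60 °C, 15 s each; melting curve. Eef2 qPCR confirmed RNA extraction.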

Trypanosoma brucei [9] = assay: Antitrypanosomal activity against Trypanosoma brucei Squib 427 trypomastigotes infected in mouse model assessed as reduction in parasite growth in blood at 25 mg/kg,po bid administrated for 5 consecutive days by SL-RNA qPCR assay; type: functional, organism-based; summary of the method: as §1
Trypanosoma brucei [10] = assay: Antitrypanosomal activity against Trypanosoma brucei Squib 427 trypomastigotes infected in mouse model assessed as reduction in parasite growth in brain at 25 mg/kg,po bid administrated for 5 consecutive days by SL-RNA qPCR assay; type: functional, organism-based; summary of the method: as §1
[11] = Toxicity in mouse infected with Trypanosoma brucei Squib 427 trypomastigotes assessed as animal death at 25 mg/kg,po bid administrated for 5 consecutive days; type: organism-based; details: in vivo
Summary of the method: (§2)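 Female Swiss mice (15-20 g), groups of three, infected IP with 10⁴ T. brucei Squib 427 trypomastigotes. Compound given PO b.i.d. for 5 days in PEG400 (formulated at 12.5 and 6.25 mg/mL, up to 100 μL/25 g body weight). First dose 30 min before infection. PEG400 vehicle control group included. Animals observed for clinical or adverse effects and survival; tail-vein parasitemia checked microscopically until 63 dpi.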

Trypanosoma brucei [12] = assay: Antitrypanosomal activity against Trypanosoma brucei Squib 427 trypomastigotes infected in mouse model assessed as reduction in parasite growth in spleen at 25 mg/kg,po bid administrated for 5 consecutive days by SL-RNA qPCR assay; type: functional, organism-based; summary of the method: as §1
Trypanosoma brucei [13] = assay: Antitrypanosomal activity against Trypanosoma brucei Squib 427 trypomastigotes infected in mouse model assessed as reduction in parasite growth in fat at 25 mg/kg,po bid administrated for 5 consecutive days by SL-RNA qPCR assay; type: functional, organism-based; summary of the method: as §1
Trypanosoma brucei [14] = assay: Antitrypanosomal activity against Trypanosoma brucei Squib 427 trypomastigotes infected in mouse model assessed as reduction in parasite growth in brain at 50 mg/kg,po bid administrated for 5 consecutive days by SL-RNA qPCR assay; type: functional, organism-based; summary of the method: as §1
Trypanosoma brucei [15] = assay: Antitrypanosomal activity against Trypanosoma brucei Squib 427 trypomastigotes infected in mouse model assessed as reduction in parasite growth in spleen at 50 mg/kg,po bid administrated for 5 consecutive days by SL-RNA qPCR assay; type: functional, organism-based; summary of the method: as §1
Trypanosoma brucei [16] = assay: Antitrypanosomal activity against Trypanosoma brucei Squib 427 trypomastigotes infected in mouse model assessed as reduction in parasitemia at 50 mg/kg,po bid administrated for 5 consecutive days by microscopic analysis; type: functional, organism-based
Summary of the method: (§3)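 Female Swiss mice (15-20 g), three per group, infected IP with 10^4 T. brucei Squib 427 trypomastigotes. Dosing PO b.i.d. for 5 days in PEG400; first dose 30 min before infection. Vehicle and suramin (10 mg/kg IP s.i.d., 5 days) controls. Parasitemia counted microscopically in tail-vein blood drops at several time points up to 63 dpi. Clinical or adverse effects observed.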

[17] = Toxicity in mouse infected with Trypanosoma brucei Squib 427 trypomastigotes assessed as animal death at 50 mg/kg,po bid administrated for 5 consecutive days measured after 60 days; type: organism-based; details: in vivo, 1440 h, time 60 day; summary of the method: as §2
Trypanosoma brucei [18] = assay: Antitrypanosomal activity against Trypanosoma brucei Squib 427 trypomastigotes infected in mouse model assessed as reduction in parasite growth in fat at 50 mg/kg,po bid administrated for 5 consecutive days by SL-RNA qPCR assay; type: functional, organism-based; summary of the method: as §1
Trypanosoma brucei [19] = assay: Antitrypanosomal activity against Trypanosoma brucei Squib 427 trypomastigotes infected in mouse model assessed as reduction in parasitemia at 25 mg/kg,po bid administrated for 5 consecutive days; type: functional, organism-based; summary of the method: as §3

For `O=c1[nH]c(-c2ccc(F)cc2)nc2c(C3CCCC3)n[nH]c12`, the IC50 at 3 days [1] was over 63.1 µM, the remaining at 1 h [2] was 69% and the remaining at 1 h [3] was 69%. The IC50 at 3 days [4] was over 63.1 µM and the Stability [5] was “Stable”.

With `COCCn1nc(C(C)C)c2nc(-c3ccc(F)cc3)[nH]c(=O)c21` the IC50 at 3 days [4] was over 63.1 µM.

Compound `CCCn1nc(C(C)C)c2nc(-c3ccc(F)cc3)[nH]c(=O)c21` has an IC50 at 3 days [4] of over 63.1 µM.

With `CCn1nc(C(C)C)c2nc(-c3ccc(F)cc3)[nH]c(=O)c21` the IC50 at 3 days [4] was over 63.1 µM.

In the case of `Cc1ccc(C(=O)Nc2ccc(S(=O)(=O)O)c3cc(S(=O)(=O)O)cc(S(=O)(=O)O)c23)cc1NC(=O)c1cccc(NC(=O)Nc2cccc(C(=O)Nc3cc(C(=O)Nc4ccc(S(=O)(=O)O)c5cc(S(=O)(=O)O)cc(S(=O)(=O)O)c45)ccc3C)c2)c1` [SURAMIN], the Activity [6] is reported as “Non-Toxic”.

In the case of `CCc1n[nH]c2c(=O)[nH]c(-c3ccc(F)cc3)nc12`, the IC50 at 3 days [4] is reported as over 63.1 µM.

Compound `CC(C)c1nn(CCC(N)=O)c2c(=O)[nH]c(-c3ccc(F)cc3)nc12` has an IC50 at 3 days [4] of over 63.1 µM.

With `CC(C)c1[nH]nc2c(=O)n(C)c(-c3ccc(F)cc3)nc12` the IC50 at 3 days [4] was over 63.1 µM.

`CC(C)c1nn(C)c2c(=O)[nH]c(-c3ccc(F)cc3)nc12` showed an IC50 at 3 days [4] of over 63.1 µM and an IC50 (Trypanosoma brucei [7]; read-out: pIC50 (converted)) of 0.0794 µM.

`COc1ccc(CCn2nc(C(C)C)c3nc(-c4ccc(F)cc4)[nH]c(=O)c32)cc1` showed an IC50 at 3 days [4] of over 63.1 µM, an IC50 (Trypanosoma brucei [7]; read-out: IC50) of 3.2 µM and an IC50 (Trypanosoma brucei [7]; read-out: pIC50 (converted)) of 3.16 µM.

`CC(C)c1c2nc(-c3ccc(F)cc3)[nH]c(=O)c2nn1C` gave an IC50 at 3 days [4] of over 63.1 µM.

Compound `CC(C)c1nn(C(C)C)c2c(=O)[nH]c(-c3ccc(F)cc3)nc12` has an IC50 at 3 days [4] of over 63.1 µM.

With `O=c1[nH]c(-c2ccc(F)cc2)nc2c(-c3ccccc3)n[nH]c12` the IC50 at 3 days [4] was over 63.1 µM and the IC50 (Trypanosoma brucei [7]; read-out: pIC50 (converted)) was 0.0501 µM.

Compound `Cc1n[nH]c2c(=O)[nH]c(-c3ccc(F)cc3)nc12` has an IC50 at 3 days [4] of over 63.1 µM.

In the case of `CC(C)c1nn(CCO)c2c(=O)[nH]c(-c3ccc(F)cc3)nc12`, the IC50 at 3 days [4] is reported as over 63.1 µM.

With `CC(C)c1n[nH]c2c(=O)[nH]c(-c3ccc(F)cc3)nc12` the remaining at 1 h [2] was 69%, the remaining at 1 h [3] was 69% and the Stability [5] was “Stable”.

`CC(C)c1n[nH]c2c(=O)[nH]c(Cc3ccccc3)nc12` gave an IC50 (Plasmodium falciparum) of 1.26 µM.

With `O=c1[nH]c(-c2ccc(F)cc2)nc2c(C3CCCCC3)n[nH]c12` the IC50 at 3 days [4] was over 63.1 µM and the IC50 (Trypanosoma brucei [7]; read-out: pIC50 (converted)) was 0.0398 µM.

In the case of `O=c1[nH]c(-c2ccc(F)cc2)nc2cn[nH]c12`, the IC50 at 3 days [4] is reported as over 63.1 µM.

In the case of `CC(C)(C)c1n[nH]c2c(=O)[nH]c(-c3ccc(F)cc3)nc12`, the Activity (Trypanosoma brucei [8]) is reported as “Active”, the IC50 at 3 days [1] is reported as over 63.1 µM and the Activity (Trypanosoma brucei [9]) is reported as “Active”. The Activity (Trypanosoma brucei [10]) was “Active”, the remaining at 1 h [2] was 69% and the Activity [11] was “Non-Toxic”. For the same compound, the Activity (Trypanosoma brucei [12]) was “Active”, the Activity (Trypanosoma brucei [13]) was “Active” and the Activity (Trypanosoma brucei [14]) was “Active”. For the same compound, the Activity (Trypanosoma brucei [15]) was “Active”, the Activity (Trypanosoma brucei [16]) was “Active” and the remaining at 1 h [3] was 69%. For the same compound, the Activity [17] was “Non-Toxic”, the Activity (Trypanosoma brucei [18]) was “Active” and the IC50 at 3 days [4] was over 63.1 µM. The Activity (Trypanosoma brucei [19]) was “Active” and the Stability [5] was “Stable”.
